{"source": "ChEMBL document CHEMBL4406821", "about": "“Novel dual inhibitors targeting CDK4 and VEGFR2 synergistically suppressed cancer progression and angiogenesis” (Eur J Med Chem, 2019)", "key": {"[1]": {"biological_target": "Casein kinase II subunit alpha' (Homo sapiens) (UniProt P19784)", "assay": "Inhibition of recombinant human full length CK2alpha2 at 1 uM using RRRDDDSDDD as substrate incubated for 40 mins in presence of [gamma-33P]-ATP by scintillation counting method relative to control"}, "[2]": {"biological_target": "Insulin receptor (Homo sapiens) (UniProt P06213)", "assay": "Inhibition of recombinant human IR (1005 to 1310 residues) at 1 uM using KKKSPGEYVNIEFG as substrate incubated for 40 mins in presence of [gamma-33P]-ATP by scintillation counting method relative to control"}, "[3]": {"biological_target": "Receptor-interacting serine/threonine-protein kinase 1 (Homo sapiens) (UniProt Q13546)", "assay": "Inhibition of recombinant human RIPK1 (8 to 322 residues) at 1 uM using myelin basic protein as substrate incubated for 40 mins in presence of [gamma-33P]-ATP by scintillation counting method relative to control"}, "[4]": {"biological_target": "Protein kinase C theta type (Homo sapiens) (UniProt Q04759)", "sequence (Q04759 whole entry, looked up)": "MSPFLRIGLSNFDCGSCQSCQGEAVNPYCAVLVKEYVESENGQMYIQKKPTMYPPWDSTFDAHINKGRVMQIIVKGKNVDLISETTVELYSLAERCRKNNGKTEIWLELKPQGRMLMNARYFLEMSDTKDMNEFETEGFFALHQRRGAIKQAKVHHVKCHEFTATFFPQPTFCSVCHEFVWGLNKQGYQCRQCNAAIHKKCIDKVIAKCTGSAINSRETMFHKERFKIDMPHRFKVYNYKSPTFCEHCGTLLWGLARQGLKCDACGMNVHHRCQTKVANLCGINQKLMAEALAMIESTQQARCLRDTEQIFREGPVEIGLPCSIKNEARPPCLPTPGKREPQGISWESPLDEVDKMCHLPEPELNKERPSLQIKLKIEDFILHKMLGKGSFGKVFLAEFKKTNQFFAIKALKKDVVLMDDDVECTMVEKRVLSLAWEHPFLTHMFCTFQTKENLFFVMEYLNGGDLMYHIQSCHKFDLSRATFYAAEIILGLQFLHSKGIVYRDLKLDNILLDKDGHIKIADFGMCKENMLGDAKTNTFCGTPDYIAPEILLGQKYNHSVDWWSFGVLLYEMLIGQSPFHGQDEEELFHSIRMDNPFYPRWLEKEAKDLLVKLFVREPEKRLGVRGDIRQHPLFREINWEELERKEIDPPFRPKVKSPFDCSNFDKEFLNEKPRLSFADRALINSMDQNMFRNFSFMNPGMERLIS", "assay": "Inhibition of recombinant human full length PKCtheta at 1 uM using histone H1 as substrate incubated for 40 mins in presence of [gamma-33P]-ATP by scintillation counting method relative to control"}, "[5]": {"tested_on": "HeLa", "assay": "Induction of apoptosis in human HeLa cells assessed as increase in late apoptotic cells at 20 to 40 nM incubated for 48 hrs by annexin V FITC and propidium iodide staining based flow cytometry", "type": "functional, cell-based", "outline": "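Cells were treated for 48 h, stained with FITC Annexin V and PI, and analyzed by flow cytometry to count early and late apoptotic cells.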"}, "[6]": {"biological_target": "SRSF protein kinase 2 (Homo sapiens) (UniProt P78362)", "assay": "Inhibition of recombinant human SRPK2 (46 to end residues) at 1 uM using RSRSRSRSRSRSRSR as substrate incubated for 40 mins in presence of [gamma-33P]-ATP by scintillation counting method relative to control"}, "[7]": {"tested_on": "HUVEC", "assay": "Antiproliferative activity against HUVEC cells assessed as reduction in cell viability at 20 to 40 nM by CCK8 assay", "type": "functional, cell-based", "settings": "Homo sapiens, TDE = time-dependent effect", "outline": "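HUVECs, 3×10³ cells/well, kept in 1640 medium with 10% FBS at 37°C and 5% CO₂. Cells were treated at 20 or 40 nM or vehicle, and viability was read by CCK-8 (absorbance 450 nm) at 0, 12, 24, 36, 48, 60 and 72 h. Five replicates per sample.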"}, "[8]": {"biological_target": "Receptor tyrosine-protein kinase erbB-4 (Homo sapiens) (UniProt Q15303)", "assay": "Inhibition of recombinant human ERBB4 (706 to 991 residues) at 1 uM using poly (Glu, Tyr) 4:1 as substrate incubated for 40 mins in presence of [gamma-33P]-ATP by scintillation counting method relative to control", "outline": "(§1)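 Tested at a single 1 uM in an outsourced commercial kinase-profiling panel, read as percent inhibition. Each value is the mean of two independent experiments.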"}, "[9]": {"biological_target": "Serine/threonine-protein kinase MRCK alpha (Homo sapiens) (UniProt Q5VT25)", "sequence (Q5VT25 whole entry, the tested form may be a part)": "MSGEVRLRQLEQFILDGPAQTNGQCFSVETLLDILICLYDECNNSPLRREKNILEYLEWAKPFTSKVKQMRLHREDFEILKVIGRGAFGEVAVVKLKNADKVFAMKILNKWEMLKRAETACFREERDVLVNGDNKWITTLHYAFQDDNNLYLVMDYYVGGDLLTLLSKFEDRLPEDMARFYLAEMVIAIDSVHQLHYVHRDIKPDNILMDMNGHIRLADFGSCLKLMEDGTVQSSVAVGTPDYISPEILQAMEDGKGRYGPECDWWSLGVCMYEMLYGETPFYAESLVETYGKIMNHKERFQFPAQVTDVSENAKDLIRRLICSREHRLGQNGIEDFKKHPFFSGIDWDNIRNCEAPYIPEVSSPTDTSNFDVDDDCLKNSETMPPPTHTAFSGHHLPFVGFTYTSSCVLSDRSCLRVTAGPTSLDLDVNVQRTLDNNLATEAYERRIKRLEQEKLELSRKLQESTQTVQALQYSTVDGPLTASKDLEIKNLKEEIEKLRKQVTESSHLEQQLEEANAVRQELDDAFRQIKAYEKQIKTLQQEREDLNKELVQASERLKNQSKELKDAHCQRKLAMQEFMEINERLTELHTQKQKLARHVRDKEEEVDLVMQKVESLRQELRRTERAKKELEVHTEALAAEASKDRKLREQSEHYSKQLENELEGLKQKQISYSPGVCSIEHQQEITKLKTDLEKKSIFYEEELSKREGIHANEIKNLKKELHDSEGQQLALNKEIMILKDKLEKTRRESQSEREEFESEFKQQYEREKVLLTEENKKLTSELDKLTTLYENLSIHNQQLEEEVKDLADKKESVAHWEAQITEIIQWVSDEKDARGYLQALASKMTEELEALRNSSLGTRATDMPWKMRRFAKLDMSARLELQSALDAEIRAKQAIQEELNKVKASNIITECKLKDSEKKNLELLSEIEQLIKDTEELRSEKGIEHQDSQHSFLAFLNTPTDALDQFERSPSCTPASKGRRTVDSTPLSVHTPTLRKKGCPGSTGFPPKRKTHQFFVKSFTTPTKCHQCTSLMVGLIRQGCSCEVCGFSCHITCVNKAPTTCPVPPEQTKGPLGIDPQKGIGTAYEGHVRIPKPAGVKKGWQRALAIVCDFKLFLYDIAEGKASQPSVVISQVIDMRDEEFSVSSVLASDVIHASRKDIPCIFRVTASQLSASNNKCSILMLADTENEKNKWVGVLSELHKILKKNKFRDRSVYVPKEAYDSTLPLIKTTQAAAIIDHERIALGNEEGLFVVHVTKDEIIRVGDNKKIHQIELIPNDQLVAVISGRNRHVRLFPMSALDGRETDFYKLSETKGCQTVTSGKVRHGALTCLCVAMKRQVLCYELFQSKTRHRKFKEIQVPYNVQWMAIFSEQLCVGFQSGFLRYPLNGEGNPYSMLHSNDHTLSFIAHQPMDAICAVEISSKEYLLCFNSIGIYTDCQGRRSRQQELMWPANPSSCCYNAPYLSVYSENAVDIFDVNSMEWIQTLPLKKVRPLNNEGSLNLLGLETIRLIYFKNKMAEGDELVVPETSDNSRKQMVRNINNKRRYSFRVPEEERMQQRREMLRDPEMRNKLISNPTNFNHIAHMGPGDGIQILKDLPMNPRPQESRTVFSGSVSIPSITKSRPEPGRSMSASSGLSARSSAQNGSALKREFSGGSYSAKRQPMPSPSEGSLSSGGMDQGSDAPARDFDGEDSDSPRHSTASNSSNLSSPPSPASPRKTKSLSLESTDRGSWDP", "assay": "Inhibition of recombinant human MRCKalpha (1 to 473 residues) at 1 uM using KKRNRTLTV as substrate incubated for 40 mins in presence of [gamma-33P]-ATP by scintillation counting method relative to control"}, "[10]": {"biological_target": "MAP kinase-activated protein kinase 3 (Homo sapiens) (UniProt Q16644)", "assay": "Inhibition of recombinant human MAPKAPK3 (2 to end residues) at 1 uM using KKLNRTLSVA as substrate incubated for 40 mins in presence of [gamma-33P]-ATP by scintillation counting method relative to control", "outline": "as §1"}, "[11]": {"tested_on": "Hepatocyte growth factor receptor (Homo sapiens), P08581 [Y1248H]", "sequence (P08581 with tags, fused parts or gaps Y1248H)": "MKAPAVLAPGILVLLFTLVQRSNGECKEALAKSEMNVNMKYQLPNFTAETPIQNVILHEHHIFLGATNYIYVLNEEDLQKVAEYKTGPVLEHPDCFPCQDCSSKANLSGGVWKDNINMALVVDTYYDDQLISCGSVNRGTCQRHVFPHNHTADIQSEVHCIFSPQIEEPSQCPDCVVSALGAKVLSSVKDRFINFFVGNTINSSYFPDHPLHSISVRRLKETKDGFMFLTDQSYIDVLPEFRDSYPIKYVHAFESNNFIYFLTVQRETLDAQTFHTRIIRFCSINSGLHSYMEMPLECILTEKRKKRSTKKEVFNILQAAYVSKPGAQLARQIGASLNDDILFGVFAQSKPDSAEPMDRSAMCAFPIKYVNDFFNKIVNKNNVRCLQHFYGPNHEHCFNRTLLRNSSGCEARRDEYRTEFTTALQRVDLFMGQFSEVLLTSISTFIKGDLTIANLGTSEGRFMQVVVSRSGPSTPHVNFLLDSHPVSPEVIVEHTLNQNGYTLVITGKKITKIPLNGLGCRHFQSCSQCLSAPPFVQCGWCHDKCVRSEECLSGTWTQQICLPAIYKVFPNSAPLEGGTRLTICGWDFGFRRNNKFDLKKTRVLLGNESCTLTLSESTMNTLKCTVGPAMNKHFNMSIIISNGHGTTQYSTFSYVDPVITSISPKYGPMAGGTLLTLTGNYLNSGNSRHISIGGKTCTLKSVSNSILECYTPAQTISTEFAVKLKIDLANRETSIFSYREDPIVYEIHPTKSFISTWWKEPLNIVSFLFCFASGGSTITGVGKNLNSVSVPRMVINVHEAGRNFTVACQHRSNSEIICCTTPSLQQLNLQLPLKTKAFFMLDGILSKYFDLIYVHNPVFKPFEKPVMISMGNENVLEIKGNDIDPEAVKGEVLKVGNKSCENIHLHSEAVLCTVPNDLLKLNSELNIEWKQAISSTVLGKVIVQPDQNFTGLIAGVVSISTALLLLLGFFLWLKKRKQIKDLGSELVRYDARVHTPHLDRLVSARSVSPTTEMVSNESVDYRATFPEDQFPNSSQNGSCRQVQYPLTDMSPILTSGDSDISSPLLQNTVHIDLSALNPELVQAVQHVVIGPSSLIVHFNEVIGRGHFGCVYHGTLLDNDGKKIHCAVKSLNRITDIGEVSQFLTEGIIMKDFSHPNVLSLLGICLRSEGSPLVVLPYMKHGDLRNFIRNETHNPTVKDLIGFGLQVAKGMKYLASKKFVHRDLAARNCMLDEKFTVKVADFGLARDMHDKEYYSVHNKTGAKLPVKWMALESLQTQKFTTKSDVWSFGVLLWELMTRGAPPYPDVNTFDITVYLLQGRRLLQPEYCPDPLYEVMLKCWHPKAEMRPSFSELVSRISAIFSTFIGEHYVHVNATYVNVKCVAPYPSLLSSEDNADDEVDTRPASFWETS", "assay": "Inhibition of recombinant human Met Y1248H mutant (974 to end residues) at 1 uM using KKKGQEEEYVFIE as substrate incubated for 40 mins in presence of [gamma-33P]-ATP by scintillation counting method relative to control"}, "[12]": {"assay": "Cmax in Sprague-Dawley rat at 10 mg/kg, iv by HPLC-MS analysis", "type": "ADME, organism-based", "design": "dose 10 mg/kg, route intravenous", "settings": "in vivo", "outline": "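Rats fitted with jugular vein catheters for serial blood sampling. Compound dissolved in saline with 5% (v/v) DMSO and given as a single 10 mg/kg dose iv or po after an overnight fast, n = 5 per group. Plasma isolated at once and measured by HPLC with tandem MS detection. Parameters derived by noncompartmental fitting.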"}, "[13]": {"biological_target": "Tyrosine-protein kinase Lyn (Homo sapiens) (UniProt P07948)", "sequence (P07948 2-512 limits assumed)": "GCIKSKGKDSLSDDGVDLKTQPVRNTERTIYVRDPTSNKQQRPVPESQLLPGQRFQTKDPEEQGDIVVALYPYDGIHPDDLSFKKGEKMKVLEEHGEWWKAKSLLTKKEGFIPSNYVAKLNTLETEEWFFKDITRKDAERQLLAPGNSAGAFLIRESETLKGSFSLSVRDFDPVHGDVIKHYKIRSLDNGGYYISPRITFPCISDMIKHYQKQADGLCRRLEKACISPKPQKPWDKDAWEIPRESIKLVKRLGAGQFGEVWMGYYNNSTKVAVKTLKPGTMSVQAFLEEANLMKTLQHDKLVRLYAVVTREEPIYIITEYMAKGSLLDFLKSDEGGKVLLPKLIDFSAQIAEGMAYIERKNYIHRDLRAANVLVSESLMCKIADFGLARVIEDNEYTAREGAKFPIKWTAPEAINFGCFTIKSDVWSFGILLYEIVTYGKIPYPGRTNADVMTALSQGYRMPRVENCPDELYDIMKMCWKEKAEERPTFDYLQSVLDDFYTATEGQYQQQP", "assay": "Inhibition of recombinant human full length LYN at 1 uM using poly(Glu, Tyr) 4:1 as substrate incubated for 40 mins in presence of [gamma-33P]-ATP by scintillation counting method relative to control"}, "[14]": {"biological_target": "Bone morphogenetic protein receptor type-1B (Homo sapiens) (UniProt O00238)", "sequence (O00238 whole entry)": "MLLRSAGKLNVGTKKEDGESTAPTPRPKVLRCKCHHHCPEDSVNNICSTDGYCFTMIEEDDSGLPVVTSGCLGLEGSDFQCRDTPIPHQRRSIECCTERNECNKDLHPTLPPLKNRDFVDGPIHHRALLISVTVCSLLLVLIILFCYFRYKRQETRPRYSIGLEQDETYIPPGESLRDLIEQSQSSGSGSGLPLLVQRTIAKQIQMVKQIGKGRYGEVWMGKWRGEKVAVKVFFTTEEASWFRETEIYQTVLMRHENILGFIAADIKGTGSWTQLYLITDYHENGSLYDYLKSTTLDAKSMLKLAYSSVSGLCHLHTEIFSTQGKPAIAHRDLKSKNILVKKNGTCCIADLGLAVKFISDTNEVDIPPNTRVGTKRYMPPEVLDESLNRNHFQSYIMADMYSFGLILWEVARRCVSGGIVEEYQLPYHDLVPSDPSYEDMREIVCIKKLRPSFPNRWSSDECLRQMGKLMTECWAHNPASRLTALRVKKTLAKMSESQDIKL", "assay": "Inhibition of recombinant human ALK6 (148 to end residues) at 1 uM using casein as substrate incubated for 40 mins in presence of [gamma-33P]-ATP by scintillation counting method relative to control", "outline": "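Kinase panel profiling at 1 μM performed by Eurofins KinaseProfiler; percent inhibition reported as mean of two independent experiments.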"}, "[15]": {"biological_target": "Serine/threonine-protein kinase 10 (Homo sapiens) (UniProt O94804)", "assay": "Inhibition of recombinant human LOK (1 to 348 residues) at 1 uM using RLGRDKYKTLRQIRQ as substrate incubated for 40 mins in presence of [gamma-33P]-ATP by scintillation counting method relative to control"}, "[16]": {"assay": "n-octanol/phosphate buffered saline partition coefficient, log D of the compound measured at pH 7.4 by shake flask method based HPLC analysis", "type": "physicochemical"}, "[17]": {"assay": "Volume of distribution in Sprague-Dawley rat at 10 mg/kg, po by HPLC-MS analysis", "type": "ADME, organism-based", "settings": "in vivo"}, "[18]": {"biological_target": "Serine/threonine-protein kinase NIM1 (Homo sapiens) (UniProt Q8IY84)", "assay": "Inhibition of recombinant human full length NIM1 at 1 uM using KKKVSRSGLYRSPSMPENLNRPR as substrate incubated for 40 mins in presence of [gamma-33P]-ATP by scintillation counting method relative to control"}, "[19]": {"tested_on": "MDA-MB-231", "assay": "Induction of apoptosis in human MDA-MB-231 cells at 40 nM incubated for 48 hrs by annexin V FITC and propidium iodide staining based flow cytometry", "type": "functional, cell-based", "outline": "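Annexin V-FITC/PI double staining with flow-cytometric readout. MDA-MB-231, T-47D, SiHa and HeLa cells were treated with graded concentrations for 48 h. MDA-MB-231 and T-47D were grown in DMEM and SiHa in 1640 medium, each with 10% FBS and 1% penicillin/streptomycin at 37°C under 5% CO2. Early- and late-stage apoptotic fractions were scored.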"}, "[20]": {"tested_on": "SiHa", "assay": "Induction of cell cycle arrest in human SiHa cells assessed as accumulation in G2/M phase at 80 nM incubated for 36 hrs by propidium iodide staining based flow cytometry", "type": "functional", "outline": "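Cells were treated with graded concentrations for 36 h, then fixed overnight in 70% ice-cold ethanol at 4°C and resuspended in PBS. Staining used 50 µg/ml PI plus 5 µg/ml RNase at 37°C for 30 min. DNA content was analysed by FACS to give G0/G1, S and G2/M fractions.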"}}, "note": "The source made the active and inactive calls. The rule behind the calls is not given here.", "data": [{"smiles": "Cc1ccc(NC(=O)C2(C(=O)Nc3ccc(Nc4ncc(F)c(-c5cc(F)c6nc(C)n(C(C)C)c6c5)n4)cc3)CC2)cc1", "values": [{"measurement": "inhibition", "setting": "[1]", "result": 72, "unit": "%"}, {"measurement": "inhibition", "setting": "[2]", "result": 35, "unit": "%"}, {"measurement": "inhibition", "setting": "[3]", "result": 15, "unit": "%"}, {"measurement": "inhibition", "setting": "[4]", "result": 40, "unit": "%"}, {"measurement": "Activity", "setting": "[5]", "result": "Active"}, {"measurement": "inhibition", "setting": "[6]", "result": 17, "unit": "%"}, {"measurement": "inhibition", "setting": "[7]", "result": "Tde"}, {"measurement": "inhibition", "setting": "[8]", "result": 0, "unit": "%"}, {"measurement": "inhibition", "setting": "[9]", "result": 21, "unit": "%"}, {"measurement": "inhibition", "setting": "[10]", "result": 0, "unit": "%"}, {"measurement": "inhibition", "setting": "[11]", "result": 40, "unit": "%"}, {"measurement": "Cmax", "setting": "[12]", "result": 7000, "unit": "ng/mL"}, {"measurement": "inhibition", "setting": "[13]", "result": 58, "unit": "%"}, {"measurement": "inhibition", "setting": "[14]", "result": 12, "unit": "%"}, {"measurement": "inhibition", "setting": "[15]", "result": 93, "unit": "%"}, {"measurement": "logD", "setting": "[16]", "result": 2.51}, {"measurement": "Vd", "setting": "[17]", "result": 6, "unit": "L/kg"}, {"measurement": "inhibition", "setting": "[18]", "result": 66, "unit": "%"}]}, {"smiles": "COc1cc2nccc(Oc3ccc(NC(=O)C4(C(=O)Nc5ccc(F)cc5)CC4)cc3)c2cc1OC", "note": "[CABOZANTINIB]", "values": [{"measurement": "Activity", "setting": "[19]", "result": "Active"}, {"measurement": "Activity", "setting": "[20]", "result": "Active"}]}]}
